Results from the RNAGym collection of RNA variant scans (doi:10.1126/science.aae0568).
This sample holds only a part of the variants without activity.

B1: tRNA (parent)
chain: GUUCCGUUGGCGUAAUGGUAACGCGUCUCCCUCCUAAGGAGAAGACUGCGGGUUCGAGUCCCGUACGGAACG

Variants of: B1
Test: yeast fitness relative to wild type (ratio to wild type); higher = fitter; tRNA-Arg(CCU), competitive growth, 37 C, YPD
In short: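 Amplicons of the tRNA-Arg(CCU) gene were sequenced, 100-nucleotide paired-end, from the start population and from each end population of a pooled yeast competition. The competition, in six parallel replicates, lasted 24 hours in YPD at 37°C. Fitness relative to wild type was calculated from changes in genotype frequencies. Genotypes had to have ≥ 100 starting reads, and estimates < 0.5 were set to 0.5.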
For C4A G44C G51A G58C U59A, the yeast fitness was ≤ 0.5. C30U A43C A70U gave a yeast fitness of 0.556. Variant G10C A45C C46A C66U has a yeast fitness of 0.643. C5U U32C showed a yeast fitness of 0.892. With A40U C49G G56C the yeast fitness was ≤ 0.5. For G12C G25C C60A A69U, the yeast fitness was ≤ 0.5. In the case of A15C U35C U47C, the yeast fitness is reported as ≤ 0.5. For C24G U64A C66A, the yeast fitness was ≤ 0.5. For G10C C24A C61U, the yeast fitness was ≤ 0.5. With U16G C30U C46G the yeast fitness was 0.541. In the case of C11U C22A C29G C33U U35C A70C, the yeast fitness is reported as ≤ 0.5. With G10A A15G the yeast fitness was 0.782. In the case of U19G U64C, the yeast fitness is reported as 0.841. For C27U A36C A42U C46U C62U G63A, the yeast fitness was ≤ 0.5. U28G C62G showed a yeast fitness of 0.587. Variant A15U A57C A65U has a yeast fitness of 0.794. In the case of A20U U32A A65C, the yeast fitness is reported as ≤ 0.5. For A40G C61U A65U, the yeast fitness was ≤ 0.5. G25A C27G C61G showed a yeast fitness of 0.574. C22G C29A G63A gave a yeast fitness of 0.553. For C24A U26G G56C, the yeast fitness was ≤ 0.5. C46G U53A gave a yeast fitness of 0.75. For U35A U53C, the yeast fitness was ≤ 0.5. For G6C C29G U35C A57G, the yeast fitness was ≤ 0.5. In the case of U8G G56A, the yeast fitness is reported as 0.568. U8C U13C C24A A37G showed a yeast fitness of 0.761. With U2C U26C C46U the yeast fitness was 0.683. With C4G G38C the yeast fitness was 0.763. With U32A A36U C62U the yeast fitness was ≤ 0.5. In the case of C11A U19A C29A U32A U54C C55G C60G A70U, the yeast fitness is reported as ≤ 0.5. With A15G A20C A43U U54A the yeast fitness was ≤ 0.5. In the case of U2A C4A G12A C33U G39A U64A A70C, the yeast fitness is reported as ≤ 0.5. For G18C C29U C30U C49U G67A, the yeast fitness was ≤ 0.5. With C55A A70U the yeast fitness was 0.658. In the case of A14U U35A G52A C61G C66A, the yeast fitness is reported as ≤ 0.5. In the case of C22G C27G C31G C61G A69U, the yeast fitness is reported as 0.62. In the case of G9A C11G U19C A20G G56A C60G, the yeast fitness is reported as ≤ 0.5. G17A C22G C27A showed a yeast fitness of 0.579. For G23A C24G A40U A65U, the yeast fitness was ≤ 0.5. For C4U A14G C34G, the yeast fitness was ≤ 0.5. For U2A C5G A15G, the yeast fitness was 0.575. In the case of C11A G38U C66A, the yeast fitness is reported as ≤ 0.5. In the case of G12A C27U A42U C62U, the yeast fitness is reported as ≤ 0.5. In the case of C30U A69U, the yeast fitness is reported as 0.879. Work on G50C U54A yielded a yeast fitness of 0.524. G25C U35C G58C showed a yeast fitness of 0.558. With G12A A15U C24A A45G the yeast fitness was ≤ 0.5. For C22G C66U, the yeast fitness was 0.896. For G6A C22G A45C G52C A57U A69C, the yeast fitness was ≤ 0.5. With C4U U16A A40C C55U C61A C66A the yeast fitness was 0.528. With A20C C31A the yeast fitness was 0.79. Variant U2G C11U A20C A70C has a yeast fitness of 0.667. Variant C4A A37U C55U has a yeast fitness of 0.585. In the case of G18A U47C A57U, the yeast fitness is reported as ≤ 0.5. With G12C C29U A42U U47C C62U the yeast fitness was ≤ 0.5. Variant C4A C11A C33G has a yeast fitness of 0.544. In the case of G56A A57C, the yeast fitness is reported as 0.699. For A15G C29G C33A G67A, the yeast fitness was 0.569. With U2A U16C C30A A65U the yeast fitness was ≤ 0.5. G48A G68A gave a yeast fitness of 0.998. For A15C U28C G48C G68U A69U, the yeast fitness was ≤ 0.5. With U3A U19A C62U the yeast fitness was 0.776. Variant U16A U28C A70C has a yeast fitness of 0.569. With C4U C11U G67A A69C the yeast fitness was ≤ 0.5. In the case of A14U U16A G25A A37G, the yeast fitness is reported as ≤ 0.5. With U7C C30U C34A C46U G58A A65U the yeast fitness was ≤ 0.5. With C11G C27G C66U the yeast fitness was ≤ 0.5. Variant G50C C55A has a yeast fitness of 0.619. With G25C C27G U35C the yeast fitness was ≤ 0.5. G12C U47A A70G gave a yeast fitness of 0.554. Variant G9A C11U C61A has a yeast fitness of 0.56. With C29A A57U C60G the yeast fitness was ≤ 0.5. In the case of U19G G41A G48C C49U A57C A70U, the yeast fitness is reported as ≤ 0.5. C22A G25A A69C showed a yeast fitness of 0.784. In the case of U13G A40G G44C C61G, the yeast fitness is reported as ≤ 0.5. For C11U A45U C61G A65C, the yeast fitness was ≤ 0.5. For G6C A65U, the yeast fitness was 0.917. Work on C24U G67A yielded a yeast fitness of 0.913. In the case of A42C G50A C61G, the yeast fitness is reported as 0.793. For U2A A45C G58A C61U, the yeast fitness was ≤ 0.5. With C4G G41A A43C the yeast fitness was ≤ 0.5. With C5G A14C C29A C31G the yeast fitness was 0.529. For U16A C24A A43G G68A, the yeast fitness was ≤ 0.5. With C5A A45U C55U G56A U59A C66G the yeast fitness was ≤ 0.5. In the case of A14C C22G G67A, the yeast fitness is reported as ≤ 0.5. C33A G68C showed a yeast fitness of 0.744. In the case of C31A G38A A65G, the yeast fitness is reported as 0.591. Variant C5U A40G A45U has a yeast fitness of 0.638. In the case of U7A A20G C31U A57C G67C, the yeast fitness is reported as ≤ 0.5. For C5A A20G G39C G52A, the yeast fitness was 0.593. In the case of U3A C5U A37U, the yeast fitness is reported as ≤ 0.5. With C5G G17C G23C the yeast fitness was ≤ 0.5. For C11U U28A C33G, the yeast fitness was 0.619. For A14C U19G C31G C33U A42G U64C A65G A69C, the yeast fitness was ≤ 0.5. Variant U13C A14G C24A U32G A37C U64A has a yeast fitness of 0.646. Variant G38C A45G has a yeast fitness of 0.641. With A20C A42C A45C G48A the yeast fitness was 0.565. With A21U C55G the yeast fitness was 0.527. In the case of U2A C29A A43C, the yeast fitness is reported as ≤ 0.5. With A14U G18A C30A the yeast fitness was ≤ 0.5. For U2G C24A C31G, the yeast fitness was ≤ 0.5. For G12C G44C C66U, the yeast fitness was 0.573. For C33U C49A G63C, the yeast fitness was ≤ 0.5. For C5A C60U A70G, the yeast fitness was ≤ 0.5. U2C U47A C62U showed a yeast fitness of 0.531. In the case of C11G U32A A37C G39A A43G U54C C62G, the yeast fitness is reported as ≤ 0.5. For U3A A45U C46G G52A, the yeast fitness was 0.613. In the case of C11U G68C, the yeast fitness is reported as 0.814. With A15C G52C the yeast fitness was 0.575. C30U G67U showed a yeast fitness of 0.83. U28C C49G showed a yeast fitness of 0.909. In the case of C4U G12A U16A G51A U54A, the yeast fitness is reported as ≤ 0.5. With C4G U7G C29A A65C the yeast fitness was ≤ 0.5. Variant C30A A42U C55U C66A has a yeast fitness of 0.531. In the case of G17A C24G C33U A37U, the yeast fitness is reported as ≤ 0.5. For G6C C46G A57G C62U C66U, the yeast fitness was ≤ 0.5. In the case of G23U A43U C55G, the yeast fitness is reported as ≤ 0.5. For U16C C22U A37U G67C, the yeast fitness was ≤ 0.5. In the case of C5G A20C A42U G44A C61G, the yeast fitness is reported as ≤ 0.5. Variant U54C A70U has a yeast fitness of 0.869. In the case of C5G U16C A20G A70U, the yeast fitness is reported as ≤ 0.5. With U3G G6A U8C the yeast fitness was ≤ 0.5. With C29A A42U U64C the yeast fitness was ≤ 0.5. G18A U19C gave a yeast fitness of 0.79. In the case of A14C C24U G51C U54A, the yeast fitness is reported as ≤ 0.5. For U28C G39A A40U A42G, the yeast fitness was ≤ 0.5. In the case of C24A C27A U28A C55G, the yeast fitness is reported as ≤ 0.5. With U26C A45G C55A C66U the yeast fitness was 0.701. For A14U C33U A36U G41C, the yeast fitness was ≤ 0.5. C24U G25C G56A gave a yeast fitness of 0.882. With C31U G39C the yeast fitness was 0.901. In the case of C34U A40U A57U, the yeast fitness is reported as ≤ 0.5. For G9A G12C A65G G67C A69G, the yeast fitness was ≤ 0.5. For C27U A37U G67A, the yeast fitness was ≤ 0.5. With A15G C24A C46A the yeast fitness was 0.64. In the case of C4G A14U A37U U53C A69U, the yeast fitness is reported as ≤ 0.5. Work on A20G A43U yielded a yeast fitness of 1.03. U26A C46G C61U gave a yeast fitness of 0.699. With U26C A36C A45G U54C the yeast fitness was ≤ 0.5. A21G G58C U59C gave a yeast fitness of 0.961. For G48C A70G, the yeast fitness was 0.901. Work on G48C A70C yielded a yeast fitness of 0.784. With G23A C27G C55G the yeast fitness was ≤ 0.5. In the case of C11A U59A G67C A69C, the yeast fitness is reported as ≤ 0.5. With C30G C46G A57U C66U A70U the yeast fitness was ≤ 0.5. For U13A A20G A42G C46U, the yeast fitness was ≤ 0.5. G6C C31A A65G C66U gave a yeast fitness of 0.594. In the case of C11G G12A C24A C30G G44C C61G, the yeast fitness is reported as ≤ 0.5. For C11G A21U C24U, the yeast fitness was ≤ 0.5. For U16C A20U C24U A65U, the yeast fitness was ≤ 0.5. In the case of A14G G38A, the yeast fitness is reported as 0.799. Work on C4G C22U C27U yielded a yeast fitness of 0.657. For G17A G18C G39C A65U, the yeast fitness was ≤ 0.5. For U2G G12A C55U C61A, the yeast fitness was ≤ 0.5. For C11G C49U C61A, the yeast fitness was 0.582. In the case of U19C G50A C55A C66A, the yeast fitness is reported as 0.516. Work on U3A C46U yielded a yeast fitness of 1. With C4G C11G C55U C61A G68A the yeast fitness was ≤ 0.5. For G12A A20G G63A, the yeast fitness was ≤ 0.5. In the case of C4U C11G A20G C34U, the yeast fitness is reported as ≤ 0.5. In the case of U2A U3A U26A G51A, the yeast fitness is reported as ≤ 0.5. With U3A C22U G39A C66U A69C the yeast fitness was ≤ 0.5. Work on A40U U54A C60G G67C yielded a yeast fitness of 0.599. With C11U C30G U35A C46U G51A G56A the yeast fitness was ≤ 0.5. With G17A C46U A65C the yeast fitness was 0.658. With A20C G25A C31G C33U C34U G41C C60A C66U the yeast fitness was ≤ 0.5. In the case of G6A A14U C22U A37G, the yeast fitness is reported as ≤ 0.5.
